For one compound, inhibition, IC50 and Kp uu results are on record in ChEMBL document CHEMBL4028902, “Azetidine and Piperidine Carbamates as Efficient, Covalent Inhibitors of Monoacylglycerol Lipase” (J Med Chem, 2017).

In general, inhibition refers to the drop in the measured response relative to a control, in per cent. Higher therefore signals a strong effect. For orientation: IC50 means the concentration that gives 50% inhibition.

Data set [1] addresses T1, Platelet-activating factor acetylhydrolase (Homo sapiens) (UniProt Q13093).
T1 sequence (whole entry): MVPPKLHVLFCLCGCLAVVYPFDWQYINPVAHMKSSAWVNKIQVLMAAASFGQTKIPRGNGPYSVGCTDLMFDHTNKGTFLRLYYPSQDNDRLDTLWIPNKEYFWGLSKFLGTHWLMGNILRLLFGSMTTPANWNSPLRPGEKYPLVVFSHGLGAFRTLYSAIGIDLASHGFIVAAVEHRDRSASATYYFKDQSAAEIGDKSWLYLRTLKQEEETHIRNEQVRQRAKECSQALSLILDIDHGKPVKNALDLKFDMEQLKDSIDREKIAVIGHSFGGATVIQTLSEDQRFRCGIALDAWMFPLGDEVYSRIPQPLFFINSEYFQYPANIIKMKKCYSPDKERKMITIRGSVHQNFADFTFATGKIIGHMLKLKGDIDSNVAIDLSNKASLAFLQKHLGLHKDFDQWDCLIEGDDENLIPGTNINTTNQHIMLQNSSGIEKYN
As to the kind of experiment: Inhibition of human PLA2G7 at 1 to 10 uM relative to control.

For data set [2], the target named is T2, Fatty-acid amide hydrolase 1 (Homo sapiens, UniProt O00519).
T2 sequence (O00519 whole entry): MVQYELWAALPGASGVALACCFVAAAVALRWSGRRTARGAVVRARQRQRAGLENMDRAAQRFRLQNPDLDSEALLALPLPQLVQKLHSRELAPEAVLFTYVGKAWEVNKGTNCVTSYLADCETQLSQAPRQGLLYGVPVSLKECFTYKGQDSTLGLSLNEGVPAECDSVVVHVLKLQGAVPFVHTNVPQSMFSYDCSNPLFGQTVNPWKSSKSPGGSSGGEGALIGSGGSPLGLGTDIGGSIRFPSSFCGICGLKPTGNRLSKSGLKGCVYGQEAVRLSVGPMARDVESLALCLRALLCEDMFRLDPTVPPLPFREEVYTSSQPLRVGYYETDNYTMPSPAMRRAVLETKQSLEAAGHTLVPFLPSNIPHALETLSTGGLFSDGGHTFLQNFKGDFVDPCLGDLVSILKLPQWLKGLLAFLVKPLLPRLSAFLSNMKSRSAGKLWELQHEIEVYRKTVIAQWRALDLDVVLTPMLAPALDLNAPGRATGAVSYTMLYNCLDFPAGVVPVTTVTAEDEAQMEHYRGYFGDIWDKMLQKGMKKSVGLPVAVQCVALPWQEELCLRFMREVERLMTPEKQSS
As to the kind of experiment: Inhibition of human recombinant FAAH using arachidonoyl-AMC as substrate preincubated for 30 mins followed by substrate addition measured after 60 mins by fluorescence assay. The gist of the method:
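Human recombinant FAAH (0.0125 unit final) in 50 mM Tris pH 9.0, 1 mM EDTA, preincubated 30 min at room temperature with compound (final 30 μM–0.3 nM). Arachidonoyl-AMC added (5 μM final), reaction run 60 min, fluorescence Ex/Em 355/460. Percent inhibition versus no-compound and full-inhibition controls.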

A short description of data set [3]: Ratio of unbound drug level in C57Bl6 mouse brain to plasma at 10 mg/kg, sc. The class given is ADME, organism-based. The gist of the method: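 Subcutaneous dosing of C57Bl6 mice in DMSO/Cremophor/saline (5:5:90). Plasma (NaF/K2EDTA tubes) and cerebellum collected at 0.5–24 h, 3 mice per time point. Cerebellum diluted 1:4 (w/v) with water and homogenized; samples deproteinated with methanol/acetonitrile plus internal standard, then HPLC-MS/MS. LLOQ 1.0 ng/mL plasma, 0.5 ng/mL brain homogenate. PK parameters by noncompartmental analysis.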

For `O=C(OC(C(F)(F)F)C(F)(F)F)N1CC(c2ccn(-c3ccccc3)n2)C1`, in data set [1], the inhibition was > 70%. In addition, the IC50 in data set [2] is 260 nM. In addition, the Kp uu in data set [3] is 0.6.
